# Test results as given in ChEMBL document CHEMBL2169744, “Discovery and optimization of potent and selective imidazopyridine and imidazopyridazine mTOR inhibitors” (Bioorg Med Chem Lett, 2012).
# Columns and labels:
# [1] = Inhibition of mTORC1-mediated 4EBP1-phosphorylation in human U87 cells; format: cell-based, U-87MG ATCC
# [2] = target: Phosphatidylinositol 4,5-bisphosphate 3-kinase catalytic subunit alpha isoform (Homo sapiens, UniProt P42336); assay: Inhibition of PI3Kalpha by AlphaScreen assay
# [3] = Volume of distribution at steady state in rat at 0.5 mg/kg, iv; format: ADME, organism-based; set-up: dose 0.5 mg/kg, route intravenous; settings: in vivo, read-out: Vdss
# [4] = AUC in rat at 0.5 mg/kg, iv; format: ADME, organism-based, Plasma; set-up: dose 0.5 mg/kg, route intravenous; settings: plasma
# [5] = Plasma protein binding in rat at 5 mg/kg, po; format: ADME, organism-based; set-up: dose 5 mg/kg, route oral; settings: read-out: PPB (converted)
# [6] = Half life in rat at 0.5 mg/kg, iv; format: ADME, organism-based; set-up: dose 0.5 mg/kg, route intravenous; settings: in vivo
# [7] = Oral bioavailability in rat at 5 mg/kg; format: ADME, organism-based; settings: in vivo
# Summary of the method: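 Rat oral PK at 5.0 mpk in 1% Tween 80, 2% HPMC, 97% H2O, pH 2.2 (methanesulfonic acid).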
# [8] = Clearance in rat at 0.5 mg/kg, iv; format: ADME, organism-based; set-up: dose 0.5 mg/kg, route intravenous; settings: in vivo
# [9] = target: Serine/threonine-protein kinase mTOR (Homo sapiens, UniProt P42345); assay: Inhibition of mTOR by LanthaScreen assay
# [10] = species: Rattus norvegicus; assay: Unbound clearance in rat; format: ADME, organism-based; settings: in vivo
# [11] = Clearance in rat at 1 mg/kg, iv; format: ADME, organism-based; set-up: dose 1 mg/kg, route intravenous; settings: in vivo
# [12] = Inhibition of mTORC2-mediated AKT Ser473-phosphorylation in human U87 cells; format: cell-based, U-87MG ATCC; settings: U-87 MG
# Summary of the method: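 Cell assay in U87 cells measuring pAKT (S473), n ≥ 2.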
# [13] = Solubility of the compound in simulated intestinal fluid; format: physicochemical
# [14] = Homo sapiens, U-87 MG, read-out: IC50
# Sequence of Phosphatidylinositol 4,5-bisphosphate 3-kinase catalytic subunit alpha isoform (P42336 whole entry, canonical isoform): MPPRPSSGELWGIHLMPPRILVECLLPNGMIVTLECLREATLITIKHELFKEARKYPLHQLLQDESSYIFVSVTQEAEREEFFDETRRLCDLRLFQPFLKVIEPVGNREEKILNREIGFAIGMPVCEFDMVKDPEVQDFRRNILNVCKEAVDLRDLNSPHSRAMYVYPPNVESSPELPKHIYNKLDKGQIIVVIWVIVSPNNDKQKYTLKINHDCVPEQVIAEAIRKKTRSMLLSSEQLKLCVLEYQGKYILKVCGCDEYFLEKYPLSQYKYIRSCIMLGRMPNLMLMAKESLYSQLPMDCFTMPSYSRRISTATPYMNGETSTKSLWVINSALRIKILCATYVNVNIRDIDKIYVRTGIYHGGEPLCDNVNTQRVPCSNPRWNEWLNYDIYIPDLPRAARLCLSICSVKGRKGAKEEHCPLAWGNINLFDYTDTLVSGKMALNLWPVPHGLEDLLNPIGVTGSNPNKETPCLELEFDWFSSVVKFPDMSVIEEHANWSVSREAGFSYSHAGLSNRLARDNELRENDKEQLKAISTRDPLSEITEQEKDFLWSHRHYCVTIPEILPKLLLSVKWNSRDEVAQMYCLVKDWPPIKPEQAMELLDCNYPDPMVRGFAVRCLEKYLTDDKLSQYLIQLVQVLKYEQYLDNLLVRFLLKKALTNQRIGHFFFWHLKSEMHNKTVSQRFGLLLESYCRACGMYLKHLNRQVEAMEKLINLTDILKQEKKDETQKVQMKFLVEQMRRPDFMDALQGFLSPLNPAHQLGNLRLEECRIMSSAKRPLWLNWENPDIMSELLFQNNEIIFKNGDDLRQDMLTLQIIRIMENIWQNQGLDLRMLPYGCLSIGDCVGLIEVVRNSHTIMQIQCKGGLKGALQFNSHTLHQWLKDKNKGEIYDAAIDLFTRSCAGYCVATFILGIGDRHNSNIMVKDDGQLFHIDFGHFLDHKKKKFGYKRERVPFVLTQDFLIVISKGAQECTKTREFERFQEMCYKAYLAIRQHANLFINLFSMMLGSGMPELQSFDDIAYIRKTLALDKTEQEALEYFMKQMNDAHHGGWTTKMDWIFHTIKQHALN
"IC50 [1, 14] [nM]",IC50 [2] [nM],Vd [3] [L/kg],AUC [4] [µM·h],fraction unbound [5],half-life [6] [min],bioavailability [7] [%],clearance [8] [mL/min/kg],IC50 [9] [nM],CL free [10] [mL/min/kg],clearance [11] [mL/min/kg],IC50 [12] [nM],IC50 ([1]; u-87mg atcc),solubility [13] [µg/mL],SMILES
940,4580,0.6,2.3,0.056,39.6,4,10,67,180,–,–,–,–,CC(=O)Nc1cc(-c2c(Nc3ccn(C)n3)nc3ccccn23)nc(C)n1
93,85,–,–,–,–,–,–,2,–,33.3,5,–,–,Cc1nc(N)nc(-c2c(Nc3cc[nH]n3)nc3ccc(-c4cncnc4)cn23)n1
72,177,–,–,–,–,–,–,3,–,33.3,7,–,–,Cc1cc(-c2ccc3nc(Nc4cc[nH]n4)c(-c4nc(C)nc(N)n4)n3c2)on1
–,635,1,–,–,15.6,–,41.7,76,–,–,–,Not Active,1,Cc1nc(N)nc(-c2c(Nc3ccn(C)n3)nc3ccc(-c4cncnc4)cn23)n1
2170,3020,0.62,–,–,13.8,–,31.7,141,–,–,–,–,14,Cc1nccc(-c2c(Nc3ccn[nH]3)nc3cccnn23)n1
510,268,–,–,–,–,–,–,39,–,33.3,138,–,–,COc1ncccc1-c1ccc2nc(Nc3ccn[nH]3)c(-c3nc(C)nc(N)n3)n2c1
706,1140,1.3,–,–,15.6,29,80,63,–,–,–,–,7,CNc1cc(-c2c(Nc3cc[nH]n3)nc3cccnn23)nc(C)n1
912,654,–,–,–,–,–,–,27,–,33.3,73,–,–,Cc1nc(N)nc(-c2c(Nc3ccn[nH]3)nc3ccc(-c4cccc(F)c4)cn23)n1
652,393,–,–,–,–,–,–,21,–,33.3,54,–,–,Cc1nc(N)nc(-c2c(Nc3cc[nH]n3)nc3ccc(-c4ccccc4C)cn23)n1
67,648,–,–,–,–,–,–,15,–,33.3,64,–,–,Cc1nc(N)nc(-c2c(Nc3cc[nH]n3)nc3ccc(-c4ccccc4F)cn23)n1
146,105,3.2,–,–,21.6,–,100,36,–,–,–,–,> 200,Cc1nc(Nc2cnn(C3CCOC3)c2)cc(-c2c(Nc3ccn[nH]3)nc3cccnn23)n1 (stereo not drawn)
101,119,–,–,–,–,–,–,3,–,33.3,12,–,–,Cc1nc(N)nc(-c2c(Nc3cc[nH]n3)nc3ccc(-c4cccnc4)cn23)n1
41,120,–,–,–,–,–,–,3,–,33.3,10,–,–,Cc1nc(N)nc(-c2c(Nc3cc[nH]n3)nc3ccc(-c4cccnc4C)cn23)n1
1230,1660,0.8,1.3,0.033,23.4,34,18.3,55,555,–,–,–,–,CC(=O)Nc1cc(-c2c(Nc3ccn(C)n3)nc3cccnn23)nc(C)n1
60,112,1.2,0.6,–,31.2,–,38.3,9,–,–,–,–,–,CC(=O)Nc1cc(-c2c(Nc3cc[nH]n3)nc3ccccn23)nc(C)n1
115,96,–,–,–,–,–,–,–,–,33.3,29,–,–,CC(=O)Nc1cccc(-c2ccc3nc(Nc4cc[nH]n4)c(-c4nc(C)nc(N)n4)n3c2)c1
58,144,–,–,–,–,–,–,2,–,33.3,8,–,–,Cc1nc(N)nc(-c2c(Nc3ccn[nH]3)nc3ccc(-c4cnn(C5CC5)c4)cn23)n1
347,3170,4.1,0.2,–,42,3,117,20,–,–,–,–,–,CC(=O)Nc1cc(-c2c(Nc3ccn(C)n3)nc3ccc(-c4cnco4)cn23)nc(C)n1
694,> 125000,2.1,1.8,0.004,258,8,8.33,16,–,–,–,–,–,CC(=O)Nc1cc(-c2c(Nc3ccn(C)n3)nc3ccc(-c4cnn(C(C)C)c4)cn23)nc(C)n1
210,763,2,1,0.088,51,100,38.3,13,435,–,–,–,150,Cc1nc(N)cc(-c2c(Nc3cc[nH]n3)nc3cccnn23)n1
66,122,2.5,–,–,25.2,–,96.7,6,–,–,–,–,–,Cc1nc(Nc2cnccn2)cc(-c2c(Nc3ccn[nH]3)nc3cccnn23)n1
276,463,–,–,–,–,–,–,5,–,33.3,23,–,–,Cc1nc(N)nc(-c2c(Nc3ccn[nH]3)nc3ccc(-c4cncn4C)cn23)n1
85,54,9.1,–,–,70.8,–,103,3,–,–,–,–,175,COc1cnnc(Nc2cc(-c3c(Nc4cc[nH]n4)nc4cccnn34)nc(C)n2)c1
6390,1140,–,–,–,–,–,–,147,–,–,–,–,1,Cc1nc(Nc2cccnc2)cc(-c2c(Nc3ccn[nH]3)nc3cccnn23)n1
222,239,–,–,–,–,–,–,4,–,33.3,23,–,–,Cc1cc(-c2ccc3nc(Nc4cc[nH]n4)c(-c4nc(C)nc(N)n4)n3c2)ccn1
276,173,–,–,–,–,–,–,24,–,–,–,–,–,Cc1nc(Nc2cccnn2)cc(-c2c(Nc3ccn[nH]3)nc3cccnn23)n1
45,47,6.3,0.6,0.056,49.2,46,43.3,3,–,–,–,–,200,CC(=O)Nc1cc(-c2c(Nc3cc[nH]n3)nc3cccnn23)nc(C)n1
57,68,–,–,–,–,–,–,3,–,33.3,6,–,–,Cc1nc(N)nc(-c2c(Nc3ccn[nH]3)nc3ccc(-c4cncnc4C)cn23)n1
49,73,–,–,–,–,–,–,2,–,33.3,13,–,–,Cc1nc(N)nc(-c2c(Nc3cc[nH]n3)nc3ccc(-c4cnccc4C)cn23)n1
326,306,–,–,–,–,–,–,6,–,33.3,26,–,–,Cc1nc(N)nc(-c2c(Nc3cc[nH]n3)nc3ccc(-c4ccncc4)cn23)n1
